Drawing on ChEMBL document CHEMBL4428081, “Selective AKR1C3 Inhibitors Potentiate Chemotherapeutic Activity in Multiple Acute Myeloid Leukemia (AML) Cell Lines” (ACS Med Chem Lett, 2016), this text covers Activity for one compound.

Holding throughout (assay type): functional, cell-based
Experiment [1] concerns UACC-62. Nature of the experiment: Cytotoxicity against human UACC62 cells at 10 uM after 48 hrs by sulforhodamine B assay. Put shortly: (§1)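 NCI 60 cancer cell line panel screen run at a single concentration of 10 μM.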
In experiment [2] the test system is IGROV-1. Nature of the experiment: Cytotoxicity against human IGROV1 cells at 10 uM after 48 hrs by sulforhodamine B assay. (In general: The SRB assay estimates cell density from bound dye.)
Experiment [3] relates to HCT-116. In words: Cytotoxicity against human HCT116 cells at 10 uM after 48 hrs by sulforhodamine B assay.
In experiment [4] the test system is OVCAR-3. In words: Cytotoxicity against human OVCAR3 cells at 10 uM after 48 hrs by sulforhodamine B assay.
The subject of experiment [5] is HL-60. Nature of the experiment: Cytotoxicity against human HL60 cells assessed as reduction in cell viability up to 100 uM at 72 hrs by MTS assay. The procedure, abridged: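 HL-60 human acute promyelocytic leukemia cells exposed to AKR1C3 inhibitor alone, with no chemotherapeutic, over a range up to 100 μM. Lower working range was 0.1–1 μM. Read-out was cell viability relative to untreated control.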

Experiment [6] relates to ACHN. In words: Cytotoxicity against human ACHN cells at 10 uM after 48 hrs by sulforhodamine B assay.
Experiment [7] concerns NCI-H522. In words: Cytotoxicity against human NCI-H522 cells at 10 uM after 48 hrs by sulforhodamine B assay.
The subject of experiment [8] is NCI-H23. In words: Cytotoxicity against human NCI-H23 cells at 10 uM after 48 hrs by sulforhodamine B assay.
Experiment [9] has as its system A498. In words: Cytotoxicity against human A498 cells at 10 uM after 48 hrs by sulforhodamine B assay.
Experiment [10] relates to M14. In words: Cytotoxicity against human M14 cells at 10 uM after 48 hrs by sulforhodamine B assay.
Experiment [11] deals with SF-539. In words: Cytotoxicity against human SF539 cells at 10 uM after 48 hrs by sulforhodamine B assay.
The test system of experiment [12] is SN12C. In words: Cytotoxicity against human SN12C cells at 10 uM after 48 hrs by sulforhodamine B assay.
For experiment [13], the system named is HOP-62. In words: Cytotoxicity against human HOP62 cells at 10 uM after 48 hrs by sulforhodamine B assay.
Experiment [14] relates to RPMI-8226. In words: Cytotoxicity against human RPMI8226 cells at 10 uM after 48 hrs by sulforhodamine B assay.
For experiment [15], the system named is 786-0. In words: Cytotoxicity against human 786-0 cells at 10 uM after 48 hrs by sulforhodamine B assay.
Experiment [16] has as its system DU-145. In words: Cytotoxicity against human DU145 cells at 10 uM after 48 hrs by sulforhodamine B assay.
In experiment [17] the test system is KG-1a. In words: Cytotoxicity against human KG1a cells expressing AKR1C3 assessed as reduction in cell viability at >25 uM at 72 hrs by MTS assay. For orientation: Formazan colour is commonly taken as a measure of viable cells.
Experiment [18] deals with U-251. Nature of the experiment: Cytotoxicity against human U251 cells at 10 uM after 48 hrs by sulforhodamine B assay. Put shortly: as §1

Calls of active or inactive are those of the source. No cut-off for these calls is given here.

Turning to `CC(C)=CCc1cc(/C=C/C(=O)O)ccc1OC(=O)CCc1ccccc1`, the result in experiment [1], in [2], in experiment [3], in experiment [4], in [5] and in experiment [6] was inactive. For the same compound, the result in experiment [7], in experiment [8], in experiment [9], in [10], in experiment [11] and in experiment [12] was inactive. Moreover, the result in [13], in experiment [14], in experiment [15], in experiment [16] and in experiment [18] was inactive. Moreover, the result in experiment [17] was Active.
